According to ChEMBL document CHEMBL1125169, “Trifluoromethylacetylenic alcohols as affinity labels: inactivation of estradiol dehydrogenase by a trifluoromethylacetylenic secostradiol” (J Med Chem, 1990):

What was measured:
[1] = target: T1, 17-beta-hydroxysteroid dehydrogenase type 1 (Homo sapiens) (UniProt P14061); experiment: Tested by protection experiments to demonstrate the inactivation of estradiol dehydrogenase and the kinetic parameter Kapp was reported at a concentration of 150 uM
T1 sequence (whole entry): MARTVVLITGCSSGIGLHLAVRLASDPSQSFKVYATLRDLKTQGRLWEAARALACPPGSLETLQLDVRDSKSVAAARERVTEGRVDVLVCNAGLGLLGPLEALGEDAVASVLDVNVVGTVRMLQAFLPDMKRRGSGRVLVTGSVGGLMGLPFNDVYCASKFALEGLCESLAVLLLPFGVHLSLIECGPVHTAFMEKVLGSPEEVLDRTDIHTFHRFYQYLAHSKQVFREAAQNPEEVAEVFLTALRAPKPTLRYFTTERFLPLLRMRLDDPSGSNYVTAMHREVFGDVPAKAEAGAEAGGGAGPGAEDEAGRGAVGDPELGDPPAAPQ
How it was run: (§1)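 Inactivation of estradiol dehydrogenase with inhibitor at 20 μM, either alone or with a protecting ligand: 17β-estradiol or 17α-estradiol at 32 μM, or cofactors at 150 μM. Apparent inactivation rate constant (kapp, min⁻¹) was taken from least-squares fits of the time courses (r ≥ 0.992).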

[2] = target: T2, 17-beta-hydroxysteroid dehydrogenase type 1 (Homo sapiens, UniProt P14061); experiment: Tested for time-dependent inactivation of the enzyme that followed pseudo- first- order kinetics in the absence of NAD+ and the Ki values were reported
T2 sequence (P14061 whole entry): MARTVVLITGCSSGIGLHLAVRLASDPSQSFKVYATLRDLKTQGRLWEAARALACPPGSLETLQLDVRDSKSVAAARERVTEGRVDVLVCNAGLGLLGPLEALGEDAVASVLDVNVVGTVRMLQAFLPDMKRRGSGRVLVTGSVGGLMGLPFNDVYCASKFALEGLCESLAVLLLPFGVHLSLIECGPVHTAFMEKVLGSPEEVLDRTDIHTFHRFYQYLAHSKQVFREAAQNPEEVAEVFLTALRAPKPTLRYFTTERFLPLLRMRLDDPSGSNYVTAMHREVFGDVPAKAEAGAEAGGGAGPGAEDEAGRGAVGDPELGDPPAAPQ
How it was run: (§2)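 Time-dependent inactivation of estradiol dehydrogenase was run at several inhibitor concentrations without NAD⁺, in 1 M carbonate buffer (pH 9.2) with glycerol omitted. Points are the mean of three experiments (two at 80 μM). Pseudo-first-order inactivation kinetics gave Ki and limiting t1/2.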

[3] = The limiting half life time was reported; how it was run: as §2
[4] = target: T1, 17-beta-hydroxysteroid dehydrogenase type 1 (Homo sapiens); experiment: Tested by protection experiments to demonstrate the inactivation of estradiol dehydrogenase and the kinetic parameter Kapp was reported at a concentration of 20 uM; how it was run: as §1
[5] = target: T2, 17-beta-hydroxysteroid dehydrogenase type 1; experiment: Tested by protection experiments to demonstrate the inactivation of estradiol dehydrogenase and the kinetic parameter Ki app was reported at a concentration of 20 uM; details: read-out: Ki app; how it was run: as §1
[6] = substrate: C#CC(O)[C@@]1(C)CCC2c3ccc(O)cc3CCC2C1

## C[C@@]1(C(O)C#CC(F)(F)F)CCC2c3ccc(O)cc3CCC2C1 (single isomer, unassigned)
[1]
  K app: 0.011 min⁻¹
[2]
  Ki: 65 µM
[3]
  half-life: 8 min
[4]
  K app: 0.021 min⁻¹

## C[C@]12CC[C@@H]3c4ccc(O)cc4CC[C@H]3[C@@H]1CC[C@H]2O
[4]
  K app: 0.01 min⁻¹

## C#CC(=O)[C@@]1(C)CCC2c3ccc(O)cc3CCC2C1 (stereo not given in full)
[5]
  Ki: 2.8 µM

## NC(=O)C1=CN(C2OC(COP(=O)(O)OP(=O)(O)OC[C@H]3O[C@@H](n4cnc5c(N)ncnc54)[C@H](O)[C@@H]3O)[C@H](O)[C@@H]2O)C=CC1 (stereo not given in full)
[4]
  K app: 0.025 min⁻¹

## C[C@]12CC[C@@H]3c4ccc(O)cc4CC[C@H]3[C@@H]1CC[C@@H]2O
[4]
  K app: 0.013 min⁻¹

## C[C@]1(C(O)C#CC(F)(F)F)CCC2c3ccc(O)cc3CCC2C1 (stereo not given in full)
[1]
  K app: 0.014 min⁻¹
[2]
  Ki: 59 µM
[3]
  half-life: 7 min
[4]
  K app: 0.026 min⁻¹

## C[C@]12CC[C@@H]3c4ccc(O)cc4CC[C@H]3[C@@H]1CC[C@@H]2O.NC(=O)C1=CN([C@@H]2O[C@H](COP(=O)(O)OP(=O)(O)OC[C@H]3O[C@@H](n4cnc5c(N)ncnc54)[C@H](O)[C@@H]3O)[C@@H](O)[C@H]2O)C=CC1
[4]
  K app: 0.013 min⁻¹

## NC(=O)c1ccc[n+]([C@@H]2O[C@H](COP(=O)([O-])OP(=O)(O)OC[C@H]3O[C@@H](n4cnc5c(N)ncnc54)[C@H](O)[C@@H]3O)[C@@H](O)[C@H]2O)c1
[4]
  K app: 0.013 min⁻¹

B1: 17-beta-hydroxysteroid dehydrogenase type 1 (Homo sapiens), P14061 (protein)
chain: MARTVVLITGCSSGIGLHLAVRLASDPSQSFKVYATLRDLKTQGRLWEAARALACPPGSLETLQLDVRDSKSVAAARERVTEGRVDVLVCNAGLGLLGPLEALGEDAVASVLDVNVVGTVRMLQAFLPDMKRRGSGRVLVTGSVGGLMGLPFNDVYCASKFALEGLCESLAVLLLPFGVHLSLIECGPVHTAFMEKVLGSPEEVLDRTDIHTFHRFYQYLAHSKQVFREAAQNPEEVAEVFLTALRAPKPTLRYFTTERFLPLLRMRLDDPSGSNYVTAMHREVFGDVPAKAEAGAEAGGGAGPGAEDEAGRGAVGDPELGDPPAAPQ
[6]
  Km: 79 µM
